# According to ChEMBL document CHEMBL4052620, “Design and synthesis of sulfonamide-substituted diphenylpyrimidines (SFA-DPPYs) as potent Bruton's tyrosine kinase (BTK) inhibitors with improved activity toward B-cell lymphoblastic leukemia” (Eur J Med Chem, 2017):
# Calls of active or inactive are those of the source. The calls are words filed in the database; no cut-off is given here.
# How the values were obtained:
# [1] = target: Tyrosine-protein kinase BTK (Homo sapiens, UniProt Q06187); assay: Inhibition of human recombinant full-length N-terminal His-tagged BTK expressed in baculovirus infected Sf9 insect cells after 60 mins by ADP-Glo kinase assay
# [2] = system: Ramos; assay: Antiproliferative activity against human Ramos cells over expressing BTK after 48 hrs by CCK-8 assay; format: functional, cell-based
# Outline: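 Cells seeded at 3,000–5,000 per well in RPMI1640 with 10% FBS, held one day at 37 °C and 5% CO₂, then exposed to compound for 48 h. Concentrations ran 1.25 to 40 µM, five replicates per concentration. Read-out is CCK-8 absorbance at 450 nm. IC50 comes from five-point dose-response curves, as the mean of at least three separate experiments.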
# [3] = system: Raji; assay: Antiproliferative activity against human Raji cells over expressing BTK after 48 hrs by CCK-8 assay; format: functional, cell-based
# Outline: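 Cells seeded at 3,000–5,000 per well in RPMI1640 with 10% FBS, held one day at 37 °C and 5% CO₂, then exposed to compound for 48 h. Read-out is CCK-8 absorbance at 450 nm. IC50 comes from five-point dose-response curves, as the mean of at least three separate experiments.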
# [4] = system: Ramos; assay: Induction of apoptosis in human Ramos cells assessed as necrotic cells at 1 uM after 48 hrs by annexin V-FITC/propidium iodide staining-based flow cytometric analysis (reference value: 0.2%); format: functional
# [5] = system: Ramos; assay: Antiproliferative activity against human Ramos cells over expressing BTK at 10 uM after 72 hrs by CCK-8 assay; format: functional, cell-based
# Outline: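 Ramos cells in RPMI-1640 with 10% FBS at 37 °C and 5% CO₂ were treated at 5, 10 or 20 µM for 24, 48 and 72 h. Viability was read by CCK-8 against an untreated control.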
# [6] = system: Ramos; assay: Induction of apoptosis in human Ramos cells assessed as viable cells at 1 uM after 48 hrs by annexin V-FITC/propidium iodide staining-based flow cytometric analysis relative to control; format: functional; details: read-out: Activity
# [7] = system: Ramos; assay: Induction of apoptosis in human Ramos cells assessed as late apoptotic cells at 5 uM after 48 hrs by annexin V-FITC/propidium iodide staining-based flow cytometric analysis relative to control; format: functional
# [8] = system: Ramos; assay: Induction of apoptosis in human Ramos cells assessed as late apoptotic cells at 1 uM after 48 hrs by annexin V-FITC/propidium iodide staining-based flow cytometric analysis relative to control; format: functional
# [9] = system: Ramos; assay: Induction of apoptosis in human Ramos cells assessed as early apoptotic cells at 5 uM after 48 hrs by annexin V-FITC/propidium iodide staining-based flow cytometric analysis relative to control; format: functional
# [10] = system: PBMC; assay: Cytotoxicity against human PBMC at 5 to 10 uM after 24 hrs by acridine orange/propidium iodide staining-based fluorescent microscopic analysis; format: cell-based
# Outline: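 PBMC were isolated from venous blood of a healthy adult on Lymphoprep (density 1.077 g/ml), washed in PBS and seeded at about 2.5 × 10⁵ cells/well. Cells were treated at 5, 10 or 20 µM, five replicates, for 24 h at 37 °C in RPMI1640 with 10% FBS. Staining was AO/PI, 1.0 µg/mL each, for 10 min at room temperature. Live cells were counted under a fluorescence microscope with a counting chamber.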
# [11] = system: Ramos; assay: Induction of apoptosis in human Ramos cells assessed as necrotic cells at 5 uM after 48 hrs by annexin V-FITC/propidium iodide staining-based flow cytometric analysis (reference value: 0.2%); format: functional
# [12] = system: Ramos; assay: Induction of apoptosis in human Ramos cells assessed as viable cells at 5 uM after 48 hrs by annexin V-FITC/propidium iodide staining-based flow cytometric analysis relative to control; format: functional; details: read-out: Activity
# [13] = system: Ramos; assay: Induction of apoptosis in human Ramos cells assessed as early apoptotic cells at 1 uM after 48 hrs by annexin V-FITC/propidium iodide staining-based flow cytometric analysis relative to control; format: functional
# [14] = system: Ramos; assay: Induction of apoptosis in human Ramos cells assessed as early apoptotic cells at 10 uM after 48 hrs by annexin V-FITC/propidium iodide staining-based flow cytometric analysis relative to control; format: functional
# Outline: (§1)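 Ramos cells at 3 to 5 × 10⁵ cells/well were exposed for 48 h in medium with 5% FBS, with DMSO as solvent control. Cells were then fixed in ethanol at 4 °C, stained with Annexin V-FITC/propidium iodide and analysed by flow cytometry. One representative experiment is shown.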
# [15] = system: Ramos; assay: Induction of apoptosis in human Ramos cells assessed as late apoptotic cells at 10 uM after 48 hrs by annexin V-FITC/propidium iodide staining-based flow cytometric analysis relative to control; format: functional; outline: as §1
# [16] = system: Ramos; assay: Induction of apoptosis in human Ramos cells assessed as necrotic cells at 10 uM after 48 hrs by annexin V-FITC/propidium iodide staining-based flow cytometric analysis (reference value: 0.2%); format: functional; outline: as §1
# [17] = system: Ramos; assay: Induction of apoptosis in human Ramos cells assessed as viable cells at 10 uM after 48 hrs by annexin V-FITC/propidium iodide staining-based flow cytometric analysis relative to control; format: functional; details: read-out: Activity; outline: as §1
# [18] = system: PBMC; assay: Cytotoxicity against human PBMC at 5 to 10 uM after 24 hrs by acridine orange/propidium iodide staining-based fluorescent microscopic analysis relative to control; format: cell-based
# Outline: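 PBMC isolated on Lymphoprep (density 1.077 g/ml) from venous blood of one healthy adult, seeded about 2.5 × 10⁵ cells/well in RPMI1640 with 10% FBS. Treated at 5, 10 or 20 µM for 24 h at 37 °C, 5% CO₂, five replicates per concentration. Stained with AO/PI (1.0 µg/mL each, in PBS) for 10 min at room temperature. Live cells counted by fluorescence microscopy and counting chamber.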
# Chain of Tyrosine-protein kinase BTK (Q06187 whole entry): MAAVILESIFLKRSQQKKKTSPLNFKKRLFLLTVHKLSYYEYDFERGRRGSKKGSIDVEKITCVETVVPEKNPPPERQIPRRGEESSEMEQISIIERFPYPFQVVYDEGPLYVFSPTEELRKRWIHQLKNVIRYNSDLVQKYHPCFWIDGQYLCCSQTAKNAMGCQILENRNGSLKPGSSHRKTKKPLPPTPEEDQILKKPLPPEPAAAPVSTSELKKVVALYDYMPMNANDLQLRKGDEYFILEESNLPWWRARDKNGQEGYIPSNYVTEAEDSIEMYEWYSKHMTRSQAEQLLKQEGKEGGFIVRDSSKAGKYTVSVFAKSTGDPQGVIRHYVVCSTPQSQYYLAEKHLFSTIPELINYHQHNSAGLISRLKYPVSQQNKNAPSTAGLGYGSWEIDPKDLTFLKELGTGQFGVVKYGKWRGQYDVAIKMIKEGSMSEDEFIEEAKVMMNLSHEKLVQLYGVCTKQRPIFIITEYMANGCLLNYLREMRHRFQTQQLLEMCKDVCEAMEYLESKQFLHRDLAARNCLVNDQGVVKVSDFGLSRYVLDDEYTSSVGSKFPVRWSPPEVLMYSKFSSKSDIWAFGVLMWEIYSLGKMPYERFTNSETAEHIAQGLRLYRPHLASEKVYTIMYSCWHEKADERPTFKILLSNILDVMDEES
Compound,IC50 [1] [µM],IC50 [2] [µM],IC50 [3] [µM],other results
C=CC(=O)Nc1cccc(Nc2nc(Nc3ccc(NS(=O)(=O)c4ccc(C)cc4)cc3)ncc2Cl)c1,0.0585,> 40,17.4,
C=CC(=O)Nc1cccc(Oc2nc(Nc3ccc(NS(=O)(=O)c4ccc(OC)cc4)cc3)ncc2Cl)c1,0.00042,> 40,40.9,
C=CC(=O)Nc1cccc(Nc2nc(Nc3ccc(NS(=O)(=O)c4ccc(OC)cc4)cc3)ncc2F)c1,0.00092,> 40,36.9,
C=CC(=O)Nc1cccc(Nc2nc(Nc3ccc(NS(=O)(=O)c4ccc(F)cc4)c(OC)c3)ncc2Cl)c1,0.00118,6.49,13.2,Activity [4]: 17%; Activity [5]: Active; viability at 1 µM [6]: 55.4%; Activity [7]: 54.6%; Activity [8]: 4.3%; Activity [9]: 7.2%; Activity [10]: Non-Toxic; Activity [11]: 13.2%; viability at 5 µM [12]: 25%; Activity [13]: 23.3%
C=CC(=O)Nc1cccc(Oc2nc(Nc3ccc(NS(=O)(=O)c4ccc(C)cc4)c(C)c3)ncc2Cl)c1,0.00105,7.23,18.7,
C=CC(=O)Nc1cccc(Nc2nc(Nc3ccc(NS(=O)(=O)c4ccc(C)cc4)c(OC)c3)ncc2[N+](=O)[O-])c1,> 0.1,> 40,34.1,
C=CC(=O)Nc1cccc(Nc2nc(Nc3ccc(NS(=O)(=O)c4ccc(F)cc4)c(C)c3)ncc2[N+](=O)[O-])c1,0.0854,> 40,22.4,
C=CC(=O)N1CCC[C@@H](n2nc(-c3ccc(Oc4ccccc4)cc3)c3c(N)ncnc32)C1 [IBRUTINIB],,5.88,,Activity [14]: 37.6%; Activity [15]: 7.5%; Activity [16]: 14.7%; viability at 10 µM [17]: 40.2%; Activity [18]: 50%
C=CC(=O)Nc1cccc(Nc2nc(Nc3ccc(NS(=O)(=O)c4ccc(OC)cc4)cc3)ncc2[N+](=O)[O-])c1,0.0238,> 40,18.7,
C=CC(=O)Nc1cccc(Nc2nc(Nc3ccc(NS(=O)(=O)c4ccc(F)cc4)c(C)c3)ncc2Cl)c1,0.0786,6.44,10.5,
C=CC(=O)Nc1cccc(Nc2nc(Nc3ccc(NS(=O)(=O)c4ccc(OC)cc4)cc3)ncc2Cl)c1,0.00914,18.8,15.5,
C=CC(=O)Nc1cccc(Nc2nc(Nc3ccc(OCCOC)cc3)ncc2F)c1 [SPEBRUTINIB],,18.8,,Activity [14]: 27.7%; Activity [15]: 5.9%; Activity [16]: 15.6%; viability at 10 µM [17]: 50.9%
C=CC(=O)Nc1cccc(Nc2nc(Nc3ccc(NS(=O)(=O)c4ccc(C)cc4)c(C)c3)ncc2[N+](=O)[O-])c1,0.0486,38,14.2,
